Assay results: ChEMBL document CHEMBL3286393 (J Med Chem, 2014)
pIC50: −log10 of the molar value. Calls of active or inactive are those of the source. The rule behind the calls is not given here.

Legend:
[1] = target: T1, Polyunsaturated fatty acid 5-lipoxygenase (Homo sapiens, UniProt P09917); assay: Inhibition of human recombinant 5-LO expressed in Escherichia coli Bl21 (DE3) using arachidonic acid as substrate preincubated for 10 mins measured after 10 mins by RP-HPLC analysis
T1 sequence (P09917 whole entry): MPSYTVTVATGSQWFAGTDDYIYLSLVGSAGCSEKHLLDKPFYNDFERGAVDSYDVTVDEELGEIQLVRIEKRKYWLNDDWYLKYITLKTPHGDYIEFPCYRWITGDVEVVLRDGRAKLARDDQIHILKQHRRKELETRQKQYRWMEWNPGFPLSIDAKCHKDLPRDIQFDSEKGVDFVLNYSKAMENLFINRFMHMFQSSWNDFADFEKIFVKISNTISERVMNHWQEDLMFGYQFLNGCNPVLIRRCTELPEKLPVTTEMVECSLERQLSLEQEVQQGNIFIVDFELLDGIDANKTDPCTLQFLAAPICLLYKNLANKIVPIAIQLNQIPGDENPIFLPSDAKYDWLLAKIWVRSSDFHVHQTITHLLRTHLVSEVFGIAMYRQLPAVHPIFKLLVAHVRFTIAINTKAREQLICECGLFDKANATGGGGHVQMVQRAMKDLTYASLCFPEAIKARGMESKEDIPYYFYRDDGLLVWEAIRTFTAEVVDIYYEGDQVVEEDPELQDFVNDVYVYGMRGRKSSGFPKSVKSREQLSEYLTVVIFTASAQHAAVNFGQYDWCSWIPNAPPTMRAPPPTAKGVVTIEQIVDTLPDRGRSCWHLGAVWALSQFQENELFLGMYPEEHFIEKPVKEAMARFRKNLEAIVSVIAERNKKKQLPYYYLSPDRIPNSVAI
In short: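 5-LO expressed from pT3-5LO in E. coli BL21(DE3), semi-purified on ATP-agarose, diluted in PBS with 1 mM EDTA and 1 mM ATP. Preincubated with compound 10 min at 4 °C, then 30 s at 37 °C. Started with 2 mM CaCl2 plus 20 μM arachidonic acid; 10 min at 37 °C; ice-cold methanol stop. Three to four experiments.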

[2] = system: LNCaP; assay: Cytotoxicity against human LNCAP cells assessed as cell viability after 24 hrs by MTT assay; type: cell-based
In short: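 LNCaP seeded at 10⁴ cells/well and exposed 24 h. MTT added, then 4 h at 37 °C, 5% CO2, dark. Medium removed and formazan dissolved in DMSO; absorbance at 570 nm.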

[3] = target: T2, Prostaglandin G/H synthase 1 (Ovis aries) (UniProt P05979); assay: Inhibition of purified ovine COX-1 assessed as residual activity by measuring formation of 12-HHT from arachidonic acid preincubated at 10 uM for 5 mins before substrate addition measured after 5 mins by HPLC analysis relative to control
T2 sequence (whole entry): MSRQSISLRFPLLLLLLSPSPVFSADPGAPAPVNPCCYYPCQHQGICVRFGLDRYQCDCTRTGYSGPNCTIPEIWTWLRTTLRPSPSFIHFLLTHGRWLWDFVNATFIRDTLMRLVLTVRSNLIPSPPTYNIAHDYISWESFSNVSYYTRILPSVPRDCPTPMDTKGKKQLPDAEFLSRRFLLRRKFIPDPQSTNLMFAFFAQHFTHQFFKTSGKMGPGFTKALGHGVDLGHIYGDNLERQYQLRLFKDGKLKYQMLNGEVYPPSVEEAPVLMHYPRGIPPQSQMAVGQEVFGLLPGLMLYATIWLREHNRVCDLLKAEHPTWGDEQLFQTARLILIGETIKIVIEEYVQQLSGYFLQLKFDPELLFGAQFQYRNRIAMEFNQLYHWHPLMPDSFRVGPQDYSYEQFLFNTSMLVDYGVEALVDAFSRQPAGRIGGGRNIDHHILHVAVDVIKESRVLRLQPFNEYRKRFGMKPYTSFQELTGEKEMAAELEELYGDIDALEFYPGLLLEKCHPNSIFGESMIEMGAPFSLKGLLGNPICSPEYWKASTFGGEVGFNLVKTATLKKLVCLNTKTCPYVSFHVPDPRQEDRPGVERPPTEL
In short: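 Purified ovine COX-1 (50 units) in 100 mM Tris pH 8 with 5 mM glutathione, 5 μM hemoglobin and 100 μM EDTA. Preincubated 5 min at 4 °C then 1 min at 37 °C. 5 μM arachidonic acid added; 12-HHT extracted after 5 min and measured by HPLC. Residual activity at 10 μM, three independent experiments.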

[4] = target: Prostaglandin G/H synthase 1 (Homo sapiens, UniProt P23219); assay: Inhibition of COX1-mediated PGE2 production in human platelets assessed as residual activity by measuring formation of 12-HHT from arachidonic acid preincubated at 10 uM for 5 mins measured after 5 mins by RP-HPLC analysis relative to control
In short: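 Washed human platelets, 10⁸/mL in PBS pH 7.4 with 1 mM CaCl2: 5 min compound preincubation at room temperature, then 1 min at 37 °C. Arachidonic acid 5 μM added; 5 min at 37 °C. 12-HHT extracted and measured by RP-HPLC.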

[5] = system: PBMC; assay: Cytotoxicity against human PBMCs assessed as cell viability after 24 hrs by MTT assay; type: cell-based
In short: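 Human PBMC (2 × 10⁵/well), 24 h exposure. MTT then 4 h at 37 °C in darkness. Formazan solubilized with 10% SDS in 20 mM HCl; absorbance 550 nm. Viability relative to untreated cells; IC50 derived.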

[6] = target: T3, Polyunsaturated fatty acid lipoxygenase ALOX12 (Homo sapiens) (UniProt P18054); assay: Inhibition of 12-LO in human neutrophils assessed as residual activity relative to control; conditions: for residual activity: values are per cent of control
T3 sequence (whole entry): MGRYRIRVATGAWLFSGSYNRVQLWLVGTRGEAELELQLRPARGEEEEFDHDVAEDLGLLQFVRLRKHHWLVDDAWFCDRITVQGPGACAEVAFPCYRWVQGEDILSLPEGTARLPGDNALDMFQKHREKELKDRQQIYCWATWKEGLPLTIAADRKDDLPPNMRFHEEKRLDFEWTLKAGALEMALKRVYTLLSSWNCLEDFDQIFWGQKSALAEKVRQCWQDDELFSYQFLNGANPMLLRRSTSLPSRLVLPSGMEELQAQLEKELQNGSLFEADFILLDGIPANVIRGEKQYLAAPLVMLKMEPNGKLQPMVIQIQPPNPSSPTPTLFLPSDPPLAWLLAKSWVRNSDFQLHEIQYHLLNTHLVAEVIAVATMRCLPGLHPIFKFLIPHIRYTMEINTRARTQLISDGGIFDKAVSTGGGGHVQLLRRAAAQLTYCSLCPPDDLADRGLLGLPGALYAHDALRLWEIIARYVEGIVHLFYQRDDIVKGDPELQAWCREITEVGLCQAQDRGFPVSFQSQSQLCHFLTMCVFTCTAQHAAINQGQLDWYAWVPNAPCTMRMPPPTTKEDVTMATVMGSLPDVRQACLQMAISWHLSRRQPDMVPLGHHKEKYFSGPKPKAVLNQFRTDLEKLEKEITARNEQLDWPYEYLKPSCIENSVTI

Sequence of Prostaglandin G/H synthase 1 (P23219 whole entry): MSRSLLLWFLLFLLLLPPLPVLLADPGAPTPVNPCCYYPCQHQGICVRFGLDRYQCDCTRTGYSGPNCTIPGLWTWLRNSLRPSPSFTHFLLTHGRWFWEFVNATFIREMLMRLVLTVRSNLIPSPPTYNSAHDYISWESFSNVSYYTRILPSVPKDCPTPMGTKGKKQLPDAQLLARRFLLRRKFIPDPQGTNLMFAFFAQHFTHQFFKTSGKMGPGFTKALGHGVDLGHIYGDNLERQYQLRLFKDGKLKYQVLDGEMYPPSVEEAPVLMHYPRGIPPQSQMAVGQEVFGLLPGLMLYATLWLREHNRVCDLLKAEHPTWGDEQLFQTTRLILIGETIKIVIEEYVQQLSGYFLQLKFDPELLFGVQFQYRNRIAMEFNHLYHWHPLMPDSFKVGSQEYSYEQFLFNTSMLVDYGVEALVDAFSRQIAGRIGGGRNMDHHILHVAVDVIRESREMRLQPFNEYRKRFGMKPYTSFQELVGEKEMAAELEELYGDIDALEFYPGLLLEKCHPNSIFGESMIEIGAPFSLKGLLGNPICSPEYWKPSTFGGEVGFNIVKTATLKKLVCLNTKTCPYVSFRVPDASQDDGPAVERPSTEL

Structure (SMILES) | pIC50 [1] | inhibition [3] | inhibition [4] | residual activity [6] [%] | inhibition [6] | pIC50 [2] | pIC50 [5]
COc1cc(/C=C/C(=O)CC(=O)c2ccc(O)c(OC)c2)ccc1O | 5.64 | inactive | inactive | 60.6 |  | < 4.30 | < 4.30
COc1cc(CCC(=O)CC(=O)CCc2ccc(O)c(OC)c2)ccc1O [TETRAHYDROCURCUMIN] | 5.49 | inactive | inactive | 87.4 |  | < 4.30 | < 4.30
COc1cc(/C=C/C(=O)CC(=O)/C=C/c2ccc(O)c(OC)c2)ccc1O [CURCUMIN] |  | inactive |  | 65 |  | 4.44 | 4.46
COc1cc(/C=C/C(=O)CC(=O)/C=C/c2cc(CC=C(C)C)c(O)c(OC)c2)cc(CC=C(C)C)c1O | 6.15 |  | inactive |  | inactive | < 4.30 | < 4.30
COc1cc(/C=C/C(=O)/C=C/c2ccc(O)c(OC)c2)ccc1O | 6.10 | inactive | inactive | 70.1 |  | 5.00 | 4.46

Further molecules by rising pIC50 [1], results first:

pIC50 [1] | inhibition [3] | inhibition [4] | residual activity [6] [%] | inhibition [6] | Structure (SMILES) | pIC50 [2] | pIC50 [5]
6.30 |  | inactive | 64.7 |  | COc1cc(/C=C/C(=O)/C=C/c2cc(CC=C(C)C)c(O)c(OC)c2)cc(CC=C(C)C)c1O | 4.36 | < 4.30
7.00 | inactive | inactive | 68.7 |  | COc1cc(/C=C/c2cc(/C=C/c3cc(CC=C(C)C)c(O)c(OC)c3)[nH]n2)cc(CC=C(C)C)c1O | < 4.30 | < 4.30
7.05 | inactive | inactive |  |  | COc1cc(/C=C/c2cc(-c3ccc(O)c(OC)c3)[nH]n2)ccc1O | < 4.30 | < 4.30
7.15 | inactive |  |  |  | COc1cc(/C=C/c2cc(/C=C/c3ccc(O)c(OC)c3)[nH]n2)ccc1O [CURCUMIN PYRAZOLE] | < 4.30 | < 4.30
